System: HEK-293T
Assay: Multiplex assay against HEK293T
Type: toxicity, cell-based
Conditions: human
In short: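 Compound was added to live cells that had been stained at seeding with Hoechst33342, BioTracker Green Microtubule Cytoskeleton Dye, MitoTracker Red and Annexin V Alexa Fluor 680, and imaging followed on a CQ1 microscope at 37°C and 5% CO2. CellPathfinder machine-learning gating divided cells into Hoechst high-intensity objects or normal cells, normal cells into healthy, pyknosed or fragmented nuclei, and pyknosed cells into mitotic or apoptotic. Tubulin, mitochondrial-mass and membrane-permeability phenotypes are per cents of healthy-nucleus cells.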

[1] = 12 h, 1 µM, compound concentration 1 uM, replicate 1
[2] = 12 h, 1 µM, compound concentration 1 uM, replicate 2
[3] = 12 h, 10 µM, compound concentration 10 uM, replicate 1
[4] = 12 h, 10 µM, compound concentration 10 uM, replicate 2
[5] = 24 h, 1 µM, compound concentration 1 uM, replicate 1
[6] = 24 h, 1 µM, compound concentration 1 uM, replicate 2
[7] = 24 h, 10 µM, compound concentration 10 uM, replicate 1
[8] = 24 h, 10 µM, compound concentration 10 uM, replicate 2
[9] = 48 h, 1 µM, compound concentration 1 uM, replicate 1
[10] = 48 h, 1 µM, compound concentration 1 uM, replicate 2
[11] = 48 h, 10 µM, compound concentration 10 uM, replicate 1
[12] = 48 h, 10 µM, compound concentration 10 uM, replicate 2

Structure (SMILES): CC[C@H]1OC(=O)[C@H](C)[C@@H](O[C@H]2C[C@@](C)(OC)[C@@H](O)[C@H](C)O2)[C@H](C)[C@@H](O[C@@H]2O[C@H](C)C[C@H](N(C)C)[C@H]2O)[C@@]2(C)CC(C)=C(O2)[C@H](C)[C@@H](O)[C@]1(C)O
- Population Apoptotic (%) [1]: 35%
- Population Fragmented Nuclei (%) [1]: 8%
- Population Healthy Nuclei (%) [1]: 74%
- Population Hoechst High Intensity Objects (%) [1]: 6%
- Population Membrane Permeable-Phenotype (%) [1]: 0%
- Population Mitochondria Different-Phenotype (%) [1]: 56%
- Population Mitotic Cells (%) [1]: 64%
- Population Normal (%) [1]: 93%
- Population Pyknosed Nuclei (%) [1]: 17%
- Population Tubulin-Different-Phenotype (%) [1]: 41%
- Total Cell Count [1]: 367
- Population Apoptotic (%) [2]: 45%
- Population Fragmented Nuclei (%) [2]: 3%
- Population Healthy Nuclei (%) [2]: 84%
- Population Hoechst High Intensity Objects (%) [2]: 7%
- Population Mitochondria Different-Phenotype (%) [2]: 72%
- Population Mitotic Cells (%) [2]: 54%
- Population Normal (%) [2]: 92%
- Population Pyknosed Nuclei (%) [2]: 11%
- Population Tubulin-Different-Phenotype (%) [2]: 27%
- Total Cell Count [2]: 300
- Population Apoptotic (%) [3]: 55%
- Population Fragmented Nuclei (%) [3]: 8%
- Population Healthy Nuclei (%) [3]: 71%
- Population Hoechst High Intensity Objects (%) [3]: 13%
- Population Membrane Permeable-Phenotype (%) [3]: 0%
- Population Mitochondria Different-Phenotype (%) [3]: 87%
- Population Mitotic Cells (%) [3]: 44%
- Population Normal (%) [3]: 86%
- Population Pyknosed Nuclei (%) [3]: 19%
- Population Tubulin-Different-Phenotype (%) [3]: 76%
- Total Cell Count [3]: 383
- Population Apoptotic (%) [4]: 56%
- Population Fragmented Nuclei (%) [4]: 11%
- Population Healthy Nuclei (%) [4]: 72%
- Population Hoechst High Intensity Objects (%) [4]: 10%
- Population Mitochondria Different-Phenotype (%) [4]: 91%
- Population Mitotic Cells (%) [4]: 43%
- Population Normal (%) [4]: 89%
- Population Pyknosed Nuclei (%) [4]: 16%
- Population Tubulin-Different-Phenotype (%) [4]: 77%
- Total Cell Count [4]: 217
- Population Apoptotic (%) [5]: 20%
- Population Fragmented Nuclei (%) [5]: 8%
- Population Healthy Nuclei (%) [5]: 78%
- Population Hoechst High Intensity Objects (%) [5]: 3%
- Population Membrane Permeable-Phenotype (%) [5]: 0%
- Population Mitochondria Different-Phenotype (%) [5]: 35%
- Population Mitotic Cells (%) [5]: 79%
- Population Normal (%) [5]: 96%
- Population Pyknosed Nuclei (%) [5]: 13%
- Population Tubulin-Different-Phenotype (%) [5]: 24%
- Total Cell Count [5]: 493
- Population Apoptotic (%) [6]: 35%
- Population Hoechst High Intensity Objects (%) [6]: 6%
- Population Mitochondria Different-Phenotype (%) [6]: 49%
- Population Mitotic Cells (%) [6]: 64%
- Population Normal (%) [6]: 93%
- Population Pyknosed Nuclei (%) [6]: 12%
- Population Tubulin-Different-Phenotype (%) [6]: 22%
- Total Cell Count [6]: 371
- Population Apoptotic (%) [7]: 42%
- Population Fragmented Nuclei (%) [7]: 9%
- Population Healthy Nuclei (%) [7]: 75%
- Population Hoechst High Intensity Objects (%) [7]: 11%
- Population Membrane Permeable-Phenotype (%) [7]: 0%
- Population Mitochondria Different-Phenotype (%) [7]: 74%
- Population Mitotic Cells (%) [7]: 57%
- Population Normal (%) [7]: 88%
- Population Pyknosed Nuclei (%) [7]: 15%
- Population Tubulin-Different-Phenotype (%) [7]: 75%
- Total Cell Count [7]: 499
- Population Apoptotic (%) [8]: 70%
- Population Fragmented Nuclei (%) [8]: 10%
- Population Healthy Nuclei (%) [8]: 71%
- Population Hoechst High Intensity Objects (%) [8]: 10%
- Population Mitochondria Different-Phenotype (%) [8]: 87%
- Population Mitotic Cells (%) [8]: 29%
- Population Normal (%) [8]: 89%
- Population Pyknosed Nuclei (%) [8]: 18%
- Population Tubulin-Different-Phenotype (%) [8]: 80%
- Total Cell Count [8]: 254
- Population Apoptotic (%) [9]: 30%
- Population Fragmented Nuclei (%) [9]: 12%
- Population Healthy Nuclei (%) [9]: 76%
- Population Hoechst High Intensity Objects (%) [9]: 8%
- Population Membrane Permeable-Phenotype (%) [9]: 0%
- Population Mitochondria Different-Phenotype (%) [9]: 28%
- Population Mitotic Cells (%) [9]: 69%
- Population Normal (%) [9]: 91%
- Population Pyknosed Nuclei (%) [9]: 11%
- Population Tubulin-Different-Phenotype (%) [9]: 21%
- Total Cell Count [9]: 718
- Population Apoptotic (%) [10]: 21%
- Population Healthy Nuclei (%) [10]: 78%
- Population Hoechst High Intensity Objects (%) [10]: 6%
- Population Mitochondria Different-Phenotype (%) [10]: 34%
- Population Mitotic Cells (%) [10]: 78%
- Population Normal (%) [10]: 93%
- Population Pyknosed Nuclei (%) [10]: 9%
- Population Tubulin-Different-Phenotype (%) [10]: 20%
- Total Cell Count [10]: 584
- Population Apoptotic (%) [11]: 50%
- Population Fragmented Nuclei (%) [11]: 12%
- Population Healthy Nuclei (%) [11]: 74%
- Population Hoechst High Intensity Objects (%) [11]: 10%
- Population Membrane Permeable-Phenotype (%) [11]: 1%
- Population Mitochondria Different-Phenotype (%) [11]: 61%
- Population Mitotic Cells (%) [11]: 50%
- Population Normal (%) [11]: 89%
- Population Pyknosed Nuclei (%) [11]: 12%
- Population Tubulin-Different-Phenotype (%) [11]: 56%
- Total Cell Count [11]: 671
- Population Apoptotic (%) [12]: 53%
- Population Healthy Nuclei (%) [12]: 75%
- Population Hoechst High Intensity Objects (%) [12]: 12%
- Population Membrane Permeable-Phenotype (%) [12]: 0%
- Population Mitochondria Different-Phenotype (%) [12]: 84%
- Population Mitotic Cells (%) [12]: 46%
- Population Normal (%) [12]: 87%
- Population Pyknosed Nuclei (%) [12]: 11%
- Population Tubulin-Different-Phenotype (%) [12]: 73%
- Total Cell Count [12]: 300
